Results gathered from unrelated publications.
Lines come from different studies, so protocols differ.
Organism: Staphylococcus aureus
Read-out: microbial growth

CC(C)Oc1c(NC(=O)c2ccc(NC(=O)[C@H](CC(N)=O)NC(=O)c3ccc(NC(=O)c4ccc([N+](=O)[O-])c(OC(C)C)c4O)cc3)cc2)ccc(C(=O)Nc2ccc(C(=O)O)cc2)c1O  MIC (ATCC29213): > 64 µg/mL
O=C(Nc1ccc(F)c(F)c1)c1cc(Cl)ccc1O  MIC (broth dilution; ATCC29213): 0.44 µg/mL
CCCCCC(=O)Oc1c(C)c(O)c(C(=O)/C=C/c2ccccc2)c(OC)c1C  MIC (broth dilution; ATCC25923): > 5000 µg/mL
Cc1ccc2nc(-c3ccc4c(c3)OCO4)[nH]c2c1  MIC (broth dilution; ATCC29213 MSSA): 256 µg/mL
O=C(Cc1ccc(O)c(O)c1)NCCCCCCCC[P+](c1ccccc1)(c1ccccc1)c1ccccc1.[Br-]  MIC (broth dilution; ATCC43300 MRSA; 18 h): > 32 µg/mL
C=CC1(C)CC(OC(=O)CSc2nc3ccccc3s2)C2(C)C(C)CCC3(CCC(=O)C32)C(C)C1O (stereo not shown)  MIC: 0.5 µg/mL
CC1=NN(CNc2c(O)c(S(=O)(=O)O)cc3ccccc23)C(=O)C1=NNn1c(-c2ccccc2)nc2ccccc2c1=O  MIC (broth dilution; 24 h): 83.7 µM
Cc1cc2c([nH]c3ccccc32)c2c1C(=O)C=CC2=O  MIC (ATCC29213): 64 µg/mL
Cn1cc(C2=C(c3ccc(Cl)cc3Cl)C(=O)NC2=O)c2ccccc21  MIC (NCTC8325): > 30 µM
C/C=C(\C)c1cc(OC(=O)c2c(O)c(C)c(O)c(Cl)c2/C(C)=C/C)c(C)c(O)c1C(=O)O  MIC (broth dilution; 16339): 64 µg/mL
Cc1cc(Cl)cc2sc(N(CCCn3ccnc3)C(=O)c3ccco3)nc12  MIC (ATCC25923): 2.6 µM
CN(C)c1ccc(-c2ccc3cc4c(c(O)c3c2)C(=O)C2=C(O)[C@]3(O)C(=O)C(C(N)=O)=C(O)[C@@H](N(C)C)[C@@H]3C[C@@H]2C4)cc1  MIC (broth dilution; ATCC29213): 32 µg/mL
COc1ccc(-c2nc3ccccc3[nH]2)cc1OC  MIC (broth dilution; ATCC29213 MSSA): 128 µg/mL
CC1=NN(CNC(=O)c2ccccn2)C(=O)C1=NNn1c(-c2ccccc2)nc2ccccc2c1=O  MIC (broth dilution; 24 h): 52 µM
CCCCCCC#Cc1cncc(-c2nnc(SCc3ccc([N+](=O)[O-])o3)n2C)c1  MIC (MRSA; drug-resistant strain): ≥ 20 µg/mL
O=C1NC(=S)N/C1=C\c1ccc(-c2ccc(N(c3ccccc3)c3ccccc3)cc2)cc1  MIC (broth dilution; ATCC43300): > 1000 µg/mL
Cc1cc(C#N)ccc1C(=O)Nc1ccc(C(=O)N[C@@H](CC(N)=O)C(=O)Nc2ccc(C(=O)Nc3ccc(C(=O)Nc4ccc(C(=O)O)cc4)c(O)c3OC(C)C)cc2)cc1  MIC (ATCC29213): 64 µg/mL
O=C1NC(=S)S/C1=C\c1ccc(-c2ccc(N(c3ccccc3)c3ccccc3)cc2)cc1  MIC (broth dilution; ATCC25923): 250 µg/mL
C/C=C(\C)c1cc(OC(=O)c2c(C)c(Cl)c(O)c(Cl)c2O)c(C)c(O)c1C(=O)O  MIC (broth dilution; 6917): > 64 µg/mL
C[C@@H](O)[C@H]1C(=O)N2C(C(=O)O)=C(S[C@@H]3CN[C@H](C(=O)N(C)C)C3)[C@H](C)[C@H]12  MIC (MRSA): 32 µg/mL
CN1CCN=C1c1ccc(NC(=O)c2ccc(C(=O)Nc3ccc(C4=NCCN4C)cc3)cc2)cc1  MIC: 8 µg/mL
Cn1cc(NC(=O)C(CC(N)=O)NC(=O)c2ccc(NC(=O)c3ccc(C#N)cc3)cc2)cc1-c1nc2ccc(C(=O)Nc3ccc(C(=O)O)cc3)c(O)c2[nH]1 (stereo not shown)  MIC (ATCC29213): > 64 µg/mL
Cc1ccc2nc(-c3ccc(N(C)C)cc3)[nH]c2c1  MIC (broth dilution; ATCC29213 MSSA): 64 µg/mL
CN(C)[C@@H]1C(O)=C(C(N)=O)C(=O)[C@@]2(O)C(O)=C3C(=O)c4c(O)cccc4[C@@](C)(O)[C@H]3C[C@@H]12  MIC (156; clinical isolate): 0.15 µM
O=C(Nc1ccc(Cl)c(C(F)(F)F)c1)N1CCc2ccccc2C1  MIC (NCTC8325; 24 h): 30 µM
C/C=C(\C)c1cc(O)c(C)c(OC(=O)c2c(C)cc(O)c(Cl)c2O)c1  MIC (broth dilution; 16162): 8 µg/mL
CSc1nc(O)n2nccc2n1  MIC: > 128 µg/mL
C/C(=C\c1ccc(C#N)cc1)C(=O)Nc1ccc(C(=O)N[C@@H](CC(N)=O)C(=O)Nc2ccc(C(=O)Nc3ccc(C(=O)Nc4ccc(C(=O)O)cc4)c(O)c3OC(C)C)cc2)cc1  MIC (ATCC29213): 0.06 µg/mL
Oc1ccc(Br)cc1-c1nc2ccccc2[nH]1  MIC (broth dilution; ATCC29213 MSSA): 64 µg/mL
C#CCCC1(CC(=O)NC(C)C)N=N1  MIC (NCTC8325): > 100 µM
COc1c(C)c(OS(=O)(=O)c2ccc3ccccc3c2)c(C)c(OS(=O)(=O)c2ccc3ccccc3c2)c1C(=O)/C=C/c1ccccc1  MIC (broth dilution; ATCC25923): 5000 µg/mL
COc1cccc(OC)c1C(=O)N[C@@H]1C(=O)N2[C@@H]1SC(C)(C)[C@@H]2C(=O)O  MIC (broth dilution; ATCCBAA44): 1020 µg/mL
O=C(O)c1cccc2ccccc12  MIC: > 128 µg/mL
CN[C@H](CC(C)C)C(=O)N[C@H]1C(=O)N[C@@H](CC(N)=O)C(=O)N[C@H]2C(=O)N[C@H]3C(=O)N[C@H](C(=O)N[C@H](C(=O)O)c4cc(O)cc(O)c4-c4cc3ccc4O)[C@H](O)c3ccc(c(Cl)c3)Oc3cc2cc(c3O[C@@H]2O[C@H](CO)[C@@H](O)[C@H](O)[C@H]2O[C@H]2C[C@](C)(N)[C@H](O)[C@H](C)O2)Oc2ccc(cc2Cl)[C@H]1O  MIC (broth dilution; 6917): 1 µg/mL
Cc1ccc2nc(-c3ccc(Cl)cc3Cl)[nH]c2c1  MIC (broth dilution; ATCC29213 MSSA): 64 µg/mL
CC(C)Oc1c(NC(=O)c2ccc(NC(=O)[C@H](CC(N)=O)NC(=O)c3ccc(NC(=O)c4ccc5c(c4)COC5=O)cc3)cc2)ccc(C(=O)Nc2ccc(C(=O)O)cc2)c1O  MIC (ATCC29213): 1 µg/mL
C=C(C/C=C(\C)CCC=C(C)C)CCC(C)(C)/C=C/CC/C(C)=C\CO[C@H](COP(=O)(O)O[C@H]1O[C@H](C(N)=O)[C@@](C)(O)[C@H](OC(N)=O)[C@H]1O[C@@H]1O[C@H](CO[C@@H]2O[C@H](CO)[C@@H](O)[C@H](O)[C@H]2O)[C@@H](O[C@@H]2O[C@H](C)[C@@H](O[C@@H]3O[C@H](C(=O)NC4=C(O)CCC4=O)[C@H](O)[C@H](O)[C@H]3O)[C@H](O)[C@H]2NC(C)=O)[C@H](O)[C@H]1NC(C)=O)C(=O)O  MIC (broth dilution; 18 h): < 0.75 µg/mL
CCS(=O)(=O)c1cccc(-c2cc(C(=O)NC3CCN(C)CC3)c(C)c3[nH]c4ncc(C)cc4c23)c1  MIC (NCTC8325): > 30 µM
COc1cccc(-c2nc3ccccc3[nH]2)c1  MIC (broth dilution; ATCC29213 MSSA): 256 µg/mL
Fc1ccc(NCc2ccc(Oc3ccccn3)cc2)cc1  MIC: 1.8 µg/mL
O=C(O)CN1C(=O)/C(=C/c2c3ccccc3c(-c3ccc(N(c4ccccc4)c4ccccc4)cc3)c3ccccc23)NC1=S  MIC (broth dilution; ATCC43300): > 1000 µg/mL
C[S+]([O-])c1ccc(-c2nc(-c3ccc(F)cc3)c(-c3ccncc3)[nH]2)cc1 (stereo not shown)  MIC (NCTC8325): > 30 µM
CC(C)(O/N=C(\C(=O)N[C@@H]1C(=O)N2C(C(=O)[O-])=C(C[n+]3ccccc3)CS[C@H]12)c1csc(N)n1)C(=O)O  MIC (broth dilution; ATCC25923; 18 h): 1 µg/mL
Fc1cc(-c2cccc3ncc(-c4cnn(C5CCNCC5)c4)nc23)cc(F)c1CN1CCOCC1  MIC (NCTC8325): > 30 µM
C[n+]1c(/C=C/c2ccc(O)cc2)cc(/C=C2\Sc3ccccc3N2CCCN2CCOCC2)c2ccccc21.[I-]  MIC (broth dilution; ATCCBAA44): 8 µg/mL
Cc1ccc(-n2nc(C(C)(C)C)cc2NC(=O)Nc2ccc(OCCN3CCOCC3)c3ccccc23)cc1  MIC (NCTC8325): > 30 µM
O=C1NC(=S)S/C1=C\c1c2ccccc2c(-c2ccc(N(c3ccccc3)c3ccccc3)cc2)c2ccccc12  MIC (broth dilution; ATCC43300): > 1000 µg/mL
C=CCn1c(-c2ccc(OC)c(OC)c2)nc2ccccc21  MIC (broth dilution; ATCC29213 MSSA): 128 µg/mL
CC(C)Oc1c(NC(=O)c2ccc(NC(=O)[C@H](CC(N)=O)NC(=O)c3cccc(-c4cccc(C#N)c4)c3)cc2)ccc(C(=O)Nc2ccc(C(=O)O)cc2)c1O  MIC (ATCC29213): > 64 µg/mL
CC[C@H]1OC(=O)[C@H](C)[C@@H](O[C@H]2C[C@@](C)(OC)[C@@H](O)[C@H](C)O2)[C@H](C)[C@@H](O[C@@H]2O[C@H](C)C[C@H](N(C)C)[C@H]2O)[C@](C)(O)C[C@@H](C)C(=O)[C@H](C)[C@@H](O)[C@]1(C)O  MIC (147; clinical isolate): 37.5 µM
Nc1nccc(Oc2ccc(NC(=O)c3c[nH]cc(-c4ccc(F)cc4)c3=O)cc2F)c1Cl  MIC (NCTC8325): > 30 µM
Cc1cccc(NCc2ccc(Oc3ccccn3)cc2)c1  MIC: > 6.2 µg/mL
CN(C)c1ccc(-c2nc3ccccc3[nH]2)cc1  MIC (broth dilution; ATCC29213 MSSA): 64 µg/mL
Cc1ccc(C)n1-c1ccc(-c2nnc(-c3ccccc3[N+](=O)[O-])[nH]2)cc1  MIC (broth dilution; ATCC11632; 18 h): 8 µg/mL
CC1(C)S[C@@H]2[C@H](NC(=O)[C@H](N)c3ccccc3)C(=O)N2[C@H]1C(=O)O  MIC (broth dilution): 0.02 µg/mL
Cc1ccc(C)n1-c1ccc(-c2nnc(-c3ccc(Br)cc3)[nH]2)cc1  MIC (broth dilution; ATCC11632; 18 h): 1 µg/mL
O=C1NC(=S)N/C1=C\c1c2ccccc2c(-c2ccc(N(c3ccccc3)c3ccccc3)cc2)c2ccccc12  MIC (broth dilution; ATCC43300): > 1000 µg/mL
CC1(C)S[C@@H]2[C@H](NC(=O)[C@H](N)c3ccccc3)C(=O)N2[C@H]1C(=O)O  MIC (broth dilution; CCARM3090): 16 µg/mL
